According to ChEMBL document CHEMBL3286393 (J Med Chem, 2014):

Columns and labels:
Monocyte = assay: Inhibition of 11-HETE formation in LPS-stimulated human monocytes preincubated for 15 mins before arachidonic acid substrate addition measured after 30 mins by UPLC-MS/MS analysis; assay type: functional, cell-based
Summary of the method: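 Fresh human monocytes (adherence-isolated, >85% CD14+; 5 × 10⁶/well) primed with LPS 1 μg/mL for 24 h. Washed, 15 min preincubation, then 2.5 μM A23187 plus 20 μM arachidonic acid for 30 min. Eicosanoids extracted and measured by UPLC-MS/MS, normalized to PGB1 as relative intensities. Two to three independent experiments.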

[1] = target: Prostaglandin G/H synthase 1 (Homo sapiens, UniProt P23219); assay: Inhibition of COX1-mediated […] in human platelets assessed as residual activity by measuring formation of 12-HHT from arachidonic acid preincubated at 10 uM for 5 mins measured after 5 mins by RP-HPLC analysis relative to control; values are per cent of control
Mus musculus [2] = assay: Antiinflammatory activity in zymosan-induced peritonitis CD1 mouse model assessed as suppression of LTC4 level at 10 mg/kg, ip administered 30 mins before challenge measured 30 mins post zymosan challenge relative to control; assay type: functional; settings: route intraperitoneal
Summary of the method: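 Male CD-1 mice (33−39 g, 8−9 weeks; n = 5−11 per group) dosed ip in 0.5 mL 0.9% saline with 2% DMSO 30 min before ip zymosan (0.5 mL of 2 mg/mL in saline). Killed by CO2 30 min after zymosan, peritoneum lavaged with 3 mL cold PBS pH 7.4. Cysteinyl-LTs in exudate supernatant by enzyme immunoassay; % inhibition vs vehicle.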

[3] = target: T1, Prostaglandin G/H synthase 2 (Homo sapiens, UniProt P35354); assay: Inhibition of COX2-mediated PGF2alpha formation in LPS-stimulated human monocytes preincubated for 15 mins before arachidonic acid substrate addition measured after 30 mins by UPLC-MS/MS analysis; assay type: cell-based
T1 sequence (P35354 whole entry): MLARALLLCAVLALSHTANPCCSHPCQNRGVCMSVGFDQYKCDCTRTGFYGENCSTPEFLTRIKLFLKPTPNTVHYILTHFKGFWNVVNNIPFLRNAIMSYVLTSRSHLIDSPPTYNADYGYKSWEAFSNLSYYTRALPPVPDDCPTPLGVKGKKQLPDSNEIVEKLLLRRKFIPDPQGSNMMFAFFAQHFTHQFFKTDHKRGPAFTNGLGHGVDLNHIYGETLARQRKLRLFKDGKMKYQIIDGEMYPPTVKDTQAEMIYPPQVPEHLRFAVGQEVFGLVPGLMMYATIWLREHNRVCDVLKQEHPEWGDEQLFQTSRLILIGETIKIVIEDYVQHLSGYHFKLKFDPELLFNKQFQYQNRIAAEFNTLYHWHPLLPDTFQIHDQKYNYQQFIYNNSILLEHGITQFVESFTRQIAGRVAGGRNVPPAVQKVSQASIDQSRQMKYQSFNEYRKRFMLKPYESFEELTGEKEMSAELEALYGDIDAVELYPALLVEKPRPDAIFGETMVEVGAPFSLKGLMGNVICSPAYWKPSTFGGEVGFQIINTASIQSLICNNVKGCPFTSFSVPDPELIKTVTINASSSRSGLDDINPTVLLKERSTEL

[4] = target: T1, Prostaglandin G/H synthase 2; assay: Inhibition of COX2-mediated PGD2 formation in LPS-stimulated human monocytes preincubated for 15 mins before arachidonic acid substrate addition measured after 30 mins by UPLC-MS/MS analysis; assay type: cell-based
Mus musculus [5] = assay: Antiinflammatory activity in zymosan-induced peritonitis CD1 mouse model assessed as suppression of neutrophil infiltration at 10 mg/kg, ip administered 30 mins before challenge measured 4 hrs post zymosan challenge relative to control; assay type: functional; settings: route intraperitoneal
Summary of the method: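 Zymosan peritonitis in male CD-1 mice (n = 5−11): ip dose in 2% DMSO/saline 30 min before ip zymosan. Peritoneal lavage with 3 mL cold PBS at 4 h. Exudate cells counted by light microscopy in a Burker chamber after trypan blue staining; % inhibition vs vehicle.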

Mus musculus [6] = assay: Antiinflammatory activity in zymosan-induced peritonitis CD1 mouse model assessed as suppression of LTB4 level at 10 mg/kg, ip administered 30 mins before challenge measured 4 hrs post zymosan challenge relative to control

Chain of Prostaglandin G/H synthase 1 (P23219 whole entry): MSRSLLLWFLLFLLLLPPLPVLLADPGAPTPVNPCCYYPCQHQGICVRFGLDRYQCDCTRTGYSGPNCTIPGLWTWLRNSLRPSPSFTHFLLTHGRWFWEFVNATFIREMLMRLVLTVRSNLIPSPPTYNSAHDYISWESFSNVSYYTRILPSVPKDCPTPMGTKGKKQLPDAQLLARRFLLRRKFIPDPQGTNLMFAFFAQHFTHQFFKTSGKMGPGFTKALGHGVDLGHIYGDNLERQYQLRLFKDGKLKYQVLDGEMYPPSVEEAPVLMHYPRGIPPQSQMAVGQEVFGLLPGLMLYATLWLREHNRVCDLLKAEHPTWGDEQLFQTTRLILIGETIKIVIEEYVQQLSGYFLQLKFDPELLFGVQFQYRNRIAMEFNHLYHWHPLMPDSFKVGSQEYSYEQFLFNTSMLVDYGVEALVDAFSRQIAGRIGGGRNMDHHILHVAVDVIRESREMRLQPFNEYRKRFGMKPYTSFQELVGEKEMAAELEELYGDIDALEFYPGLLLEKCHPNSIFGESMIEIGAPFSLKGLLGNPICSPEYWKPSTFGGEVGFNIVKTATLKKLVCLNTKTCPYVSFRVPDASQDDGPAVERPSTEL

With `COc1cc(/C=C/C(=O)CC(=O)/C=C/c2ccc(O)c(OC)c2)ccc1O` [CURCUMIN] the IC50 (Monocyte) was 1.2 µM.
In the case of `COc1cc(/C=C/c2cc(/C=C/c3ccc(O)c(OC)c3)[nH]n2)ccc1O` [CURCUMIN PYRAZOLE], the residual activity [1] is reported as 82.3%.
`COc1cc(/C=C/c2cc(/C=C/c3cc(CC=C(C)C)c(O)c(OC)c3)[nH]n2)cc(CC=C(C)C)c1O` was tested, and the inhibition in vivo at 10 mg/kg (Mus musculus [2]) was 92%, the IC50 [3] was over 10 µM and the IC50 [4] was over 10 µM. It also gave an inhibition in vivo at 10 mg/kg (Mus musculus [5]) of 75% and an inhibition in vivo at 10 mg/kg (Mus musculus [6]) of 61%.
